Results on 20 compounds are retold here after ChEMBL document CHEMBL1157810, “Synthesis and evaluation of nitric oxide-releasing derivatives of farnesylthiosalicylic acid as anti-tumor agents” (Bioorg Med Chem, 2010).

For experiment [1], the system named is MDA-MB-231. Description: Cytotoxicity against human MDA-MB-231 cells after 48 hrs by MTT assay. The experiment is classed as functional, cell-based. Particulars: MDA-MB-231, 48 h. The method in brief:
(§1)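 Cells at 5–10 × 10³/well grown overnight in RPMI-1640, then exposed in triplicate to a concentration series for 48 h. MTT (1 mg/mL) added for the final 4 h, formazan dissolved in DMSO, read at 570 nm against 595 nm reference. Untreated cells served as negative control, 1% Triton-treated cells as positive control. Inhibition calculated relative to negative-control OD. IC50 taken as concentration giving 50% growth inhibition.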

Experiment [2] in a line: Cytotoxicity against human U87 cells after 48 hrs by MTT assay. As to conditions: U-87 MG. The experiment is classed as functional, cell-based, U-87MG ATCC. The gist of the method: as §1
Experiment [3] has as its system SGC-7901. Description: Cytotoxicity against human SGC7901 cells after 48 hrs by MTT assay. It counts as functional, cell-based. As to conditions: SGC-7901, 48 h. The method in brief: as §1
Experiment [4] has as its system U-251. Description: Cytotoxicity against human U251 cells after 48 hrs by MTT assay. It counts as functional, cell-based. As to conditions: U-251, 48 h. The method in brief:
as §1

Experiment [5] concerns MCF7. Description: Cytotoxicity against human MCF7 cells after 48 hrs by MTT assay. As to conditions: MCF7, 48 h. It counts as functional, cell-based. The method in brief: as §1
Experiment [6] concerns MCF7. Description: Induction of NO production in human MCF7 cells at 100 uM after 30 to 300 mins by Griess assay. It counts as functional, cell-based. The gist of the method:
(§2)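 Cells treated with compound at 100 µM. Nitrate/nitrite in cell lysates measured by Griess reaction at 540 nm over 30–300 min and quantified from a sodium nitrate standard curve. Diluent-treated cells gave background. Reported values are means of two experiments at 240 min post-treatment.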

Experiment [7] relates to SGC-7901. Description: Induction of NO production in human SGC7901 cells at 100 uM after 30 to 300 mins by Griess assay. It counts as functional, cell-based. The gist of the method:
as §2

A further experiment deals with U-87MG ATCC. Description: Induction of NO production in human U87 cells at 100 uM after 30 to 300 mins by Griess assay. The experiment is classed as functional, cell-based. The gist of the method:
as §2

Experiment [8] concerns U-251. Description: Induction of NO production in human U251 cells at 100 uM after 30 to 300 mins by Griess assay. It counts as functional, cell-based. The method in brief: as §2
Experiment [9] relates to MDA-MB-231. Description: Induction of NO production in human MDA-MB-231 cells at 100 uM after 30 to 300 mins by Griess assay. The experiment is classed as functional, cell-based. The method in brief: as §2
For experiment [10], the system named is MDA-MB-231. Description: Inhibition of Ras activation in human MDA-MB-231 cells assessed as reduction in phosphorylated ERK levels at 5 uM after 8 hrs by Western blot. It counts as cell-based. The gist of the method:
(§3)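 MDA-MB-231 cells at 1.5 × 10⁵/mL exposed to 1 or 5 µM compound or vehicle for 8 h, then harvested and lysed. Lysates resolved by SDS–PAGE and immunoblotted with antibodies to phospho-Akt (Ser473), phospho-ERK (Thr202/Tyr204), phospho-Raf (Ser259), total Akt, total ERK and β-actin. Detection by HRP-conjugated secondary antibodies and enhanced chemiluminescence. Blots representative of two experiments.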

Experiment [11] relates to MDA-MB-231. Description: Inhibition of Ras activation in human MDA-MB-231 cells assessed as reduction in phosphorylated Akt levels at 5 uM after 8 hrs by Western blot. It counts as cell-based. The method in brief:
as §3

For experiment [12], the system named is MDA-MB-231. Description: Inhibition of Ras activation in human MDA-MB-231 cells assessed as reduction in phosphorylated Raf levels at 5 uM after 8 hrs by Western blot. The experiment is classed as cell-based. The method in brief: as §3
Experiment [13] deals with MDA-MB-231. Description: Cytotoxicity against human MDA-MB-231 cells after 24 hrs by MTT assay in presence of hemoglobin.
Experiment [14] deals with MDA-MB-231. Description: Induction of NO production in human MDA-MB-231 cells at 100 uM after 30 to 300 mins by Griess assay in presence of hemoglobin. The experiment is classed as functional, cell-based. The gist of the method:
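MDA-MB-231 cells (5 × 10⁶/well) were treated in triplicate with 100 µM compound […], harvested and lysed. Lysates were mixed with Griess reagent for 30–300 min and absorbance read at 540 nm. Nitrate/nitrite was quantified against a sodium nitrate standard curve, with diluent-treated cells as background.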

The structures appear in SMILES notation. Activity calls are given as the source filed them. The rule behind the calls is not given here. Where only a bound is given, the exact number is not on record here.

`O=S(=O)(c1ccccc1)c1c(OCCCCO)no[n+]1[O-]` gave an IC50 in the experiment on MDA-MB-231 [1] of 9.87 µM.
As for `CC(C)=CCC/C(C)=C/CC/C(C)=C/CSc1ccccc1C(=O)N[C@@H](Cc1ccccc1)C(=O)OCCOCCOc1no[n+]([O-])c1S(=O)(=O)c1ccccc1`, the IC50 (in experiment [2]; with MDA-MB-231 [1]; in the experiment on SGC-7901 [3]; in the experiment on U-251 [4]; with MCF7 [5]) was over 50 µM in each case.
As for `CC(C)=CCC/C(C)=C/CC/C(C)=C/CSc1ccccc1C(=O)N[C@@H](Cc1ccccc1)C(=O)OC(C)CCOc1no[n+]([O-])c1S(=O)(=O)c1ccccc1` (stereo partly specified), the outcome in the experiment on MCF7 [6], in the experiment on SGC-7901 [7], with U-87MG ATCC, with U-251 [8] and in the experiment on MDA-MB-231 [9] was Active. Besides, the IC50 (in [2]; with MDA-MB-231 [1]; with SGC-7901 [3]; in the experiment on U-251 [4]; in the experiment on MCF7 [5]) was over 50 µM each time.
In the experiment with MDA-MB-231 [1], `O=S(=O)(c1ccccc1)c1c(OCCOCCO)no[n+]1[O-]` showed an IC50 of 20.5 µM.
Consider `CC(C)=CCC/C(C)=C/CC/C(C)=C/CSc1ccccc1C(=O)NCC(=O)OC(C)CCOc1no[n+]([O-])c1S(=O)(=O)c1ccccc1` (stereo unspecified), for which the concentration for half-maximal inhibition (IC50) in [2] was 15.3 µM; in the experiment with MDA-MB-231 [1] it was 7.26 µM; in the experiment on SGC-7901 [3] it was 11.9 µM; in the experiment with U-251 [4] it was 10.8 µM; in the experiment on MCF7 [5], 9.11 µM.
For `CC(C)=CCC/C(C)=C/CC/C(C)=C/CSc1ccccc1C(=O)N[C@@H](C)C(=O)OCCCCOc1no[n+]([O-])c1S(=O)(=O)c1ccccc1` the same measures were 26.4 µM, over 50 µM, 44.6 µM, 7.95 µM and 8.68 µM.
For `CC(C)=CCC/C(C)=C/CC/C(C)=C/CSc1ccccc1C(=O)N[C@@H](C)C(=O)OCC#CCOc1no[n+]([O-])c1S(=O)(=O)c1ccccc1` the same measures were 5.18 µM, 1.01 µM, 11.4 µM, 7.31 µM and 5.03 µM.
For the compound `CC(C)=CCC/C(C)=C/CC/C(C)=C/CSc1ccccc1C(=O)NCC(=O)OCC#CCOc1no[n+]([O-])c1S(=O)(=O)c1ccccc1`, the outcome in the experiment with MCF7 [6], in the experiment on SGC-7901 [7], in the experiment with U-87MG ATCC, in the experiment with U-251 [8] and in the experiment with MDA-MB-231 [9] was Active. For the same compound, the IC50 came out at 14.8 µM in experiment [2]; 7.23 µM with MDA-MB-231 [1]; 11.4 µM with SGC-7901 [3]; 11.7 µM in the experiment with U-251 [4]; 6.91 µM in the experiment on MCF7 [5].
Take `CNC(=O)c1cc(Oc2ccc(NC(=O)Nc3ccc(Cl)c(C(F)(F)F)c3)cc2)ccn1` [SORAFENIB]: the IC50 is 21.1 µM in [2]; 4.77 µM with MDA-MB-231 [1]; 10.4 µM with SGC-7901 [3]; 24.7 µM with U-251 [4]; 8.83 µM in the experiment with MCF7 [5].
On to `CC(C)=CCC/C(C)=C/CC/C(C)=C/CSc1ccccc1C(=O)O` [SALIRASIB], for which the concentration for half-maximal inhibition (IC50) in [2] was found to be 54 µM; in the experiment on MDA-MB-231 [1], 51.2 µM; in the experiment with SGC-7901 [3] it was 37.7 µM; in the experiment on U-251 [4], 46.9 µM; with MCF7 [5] it was 46.8 µM. The result in the experiment on MDA-MB-231 [10], in the experiment with MDA-MB-231 [11] and with MDA-MB-231 [12] was inactive.
In the case of `CC(C)=CCC/C(C)=C/CC/C(C)=C/CSc1ccccc1C(=O)N[C@@H](Cc1ccccc1)C(=O)OCCCCOc1no[n+]([O-])c1S(=O)(=O)c1ccccc1`, the 50% inhibitory concentration (IC50) (in experiment [2]; with MDA-MB-231 [1]; in the experiment on SGC-7901 [3]; with U-251 [4]; in the experiment with MCF7 [5]) was over 50 µM throughout.
As for `CC(C)=CCC/C(C)=C/CC/C(C)=C/CSc1ccccc1C(=O)N1CCC[C@H]1C(=O)OCCCCOc1no[n+]([O-])c1S(=O)(=O)c1ccccc1`, the half-inhibitory concentration (IC50) was 9 µM in experiment [2]; 3.14 µM with MDA-MB-231 [1]; 22.5 µM in the experiment on SGC-7901 [3]; 6.99 µM in the experiment with U-251 [4]; 7.47 µM in the experiment with MCF7 [5].
In the same order, the values of `CC(C)=CCC/C(C)=C/CC/C(C)=C/CSc1ccccc1C(=O)N[C@@H](Cc1ccccc1)C(=O)OCC#CCOc1no[n+]([O-])c1S(=O)(=O)c1ccccc1` are over 50 µM, over 50 µM, over 50 µM, over 50 µM and over 50 µM.
For `CC(C)=CCC/C(C)=C/CC/C(C)=C/CSc1ccccc1C(=O)NCC(=O)OCCCCOc1no[n+]([O-])c1S(=O)(=O)c1ccccc1` the same measures were over 50 µM, 9.99 µM, over 50 µM, 28.2 µM and 25.1 µM.
In the case of `CC(C)=CCC/C(C)=C/CC/C(C)=C/CSc1ccccc1C(=O)NCC(=O)OCCOCCOc1no[n+]([O-])c1S(=O)(=O)c1ccccc1`, the result in the experiment on MCF7 [6], with SGC-7901 [7], in the experiment on U-87MG ATCC, in the experiment on U-251 [8] and in the experiment with MDA-MB-231 [9] was Active. Also, the concentration for half-maximal inhibition (IC50) in [2] is 7.34 µM; with MDA-MB-231 [1] it was 2.41 µM; in the experiment with SGC-7901 [3] it was 19.5 µM; with U-251 [4] it was 8.58 µM; in the experiment on MCF7 [5], 6.59 µM.
For the compound `CC(C)=CCC/C(C)=C/CC/C(C)=C/CSc1ccccc1C(=O)N[C@@H](C)C(=O)OCCOCCOc1no[n+]([O-])c1S(=O)(=O)c1ccccc1`, the outcome in the experiment on MCF7 [6], in the experiment with SGC-7901 [7], in the experiment on MDA-MB-231 [10], in the experiment with MDA-MB-231 [11], in the experiment on U-87MG ATCC and in the experiment with U-251 [8] was Active. Besides, the result in the experiment on MDA-MB-231 [12] and with MDA-MB-231 [9] was Active. Moreover, the half-maximal inhibitory concentration (IC50) in [2] came out at 18.1 µM; in the experiment with MDA-MB-231 [1], 4.21 µM; with SGC-7901 [3], 11.3 µM; with U-251 [4] it was 8.04 µM; with MCF7 [5], 7.68 µM. Besides, the result with MDA-MB-231 [13] and with MDA-MB-231 [14] was inactive.
As to `CC(C)=CCC/C(C)=C/CC/C(C)=C/CSc1ccccc1C(=O)N1CCC[C@H]1C(=O)OC(C)CCOc1no[n+]([O-])c1S(=O)(=O)c1ccccc1` (stereo partly specified), the 50% inhibitory concentration (IC50) in experiment [2] was 8.47 µM; in the experiment on MDA-MB-231 [1], 1.54 µM; with SGC-7901 [3] it was 13.9 µM; with U-251 [4] it was 7.93 µM; in the experiment with MCF7 [5], 6.5 µM.
For the compound `CC(C)=CCC/C(C)=C/CC/C(C)=C/CSc1ccccc1C(=O)N1CCC[C@H]1C(=O)OCCOCCOc1no[n+]([O-])c1S(=O)(=O)c1ccccc1`, the result in the experiment with MCF7 [6], with SGC-7901 [7], in the experiment with U-87MG ATCC, in the experiment on U-251 [8] and in the experiment on MDA-MB-231 [9] was Active. The IC50 came to 12.9 µM in [2]; 3.16 µM in the experiment on MDA-MB-231 [1]; 7.86 µM in the experiment with SGC-7901 [3]; 4.83 µM in the experiment on U-251 [4]; 8.77 µM in the experiment with MCF7 [5].
The compound `O=S(=O)(c1ccccc1)c1c(OCC#CCO)no[n+]1[O-]` came in with an IC50 in the experiment with MDA-MB-231 [1] of 6.97 µM.
Turning to `CC(C)=CCC/C(C)=C/CC/C(C)=C/CSc1ccccc1C(=O)N[C@@H](C)C(=O)OC(C)CCOc1no[n+]([O-])c1S(=O)(=O)c1ccccc1` (stereo partly specified), the half-inhibitory concentration (IC50) was 20.4 µM in experiment [2]; 5.05 µM in the experiment on MDA-MB-231 [1]; over 50 µM in the experiment on SGC-7901 [3]; 15.3 µM in the experiment with U-251 [4]; 11.1 µM in the experiment with MCF7 [5].
